Assay results reported in ChEMBL document CHEMBL3217724, “Synthesis and evaluation of a series of benzothiophene acrylonitrile analogs as anticancer agents” (Medchemcomm, 2013).

Tests used:
Type in all cases: functional
[1] = Growth inhibition of human OVCAR8 cells; details: OVCAR-8
How it was run: (§1)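 NCI 60-human-cancer-cell-line panel, five-dose screen after a preliminary screen. GI50 is the molar concentration giving 50% growth inhibition.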

[2] = Growth inhibition of human OVCAR4 cells; details: OVCAR-4; how it was run: as §1
IGROV-1 = experiment: Growth inhibition of human IGROV1 cells; how it was run: as §1
[3] = Growth inhibition of human OVCAR3 cells; details: OVCAR-3; how it was run: as §1
[4] = Growth inhibition of human UACC257 cells; details: UACC-257
How it was run: (§2)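 NCI 60-cell-line panel, five-dose screen; GI50 is the molar concentration giving 50% growth inhibition.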

[5] = Growth inhibition of human UACC62 cells; details: UACC-62; how it was run: as §2
SK-MEL-5 = experiment: Growth inhibition of human SK-MEL-5 cells; how it was run: as §1
SK-MEL-2 = experiment: Growth inhibition of human SK-MEL-2 cells; how it was run: as §1
SK-MEL-28 = experiment: Growth inhibition of human SK-MEL-28 cells; how it was run: as §1
M14 = experiment: Growth inhibition of human M14 cells; how it was run: as §1
MDA-MB-435 = experiment: Growth inhibition of human MDA-MB-435 cells; how it was run: as §1
Malme-3M = experiment: Growth inhibition of human MALME-3M cells; how it was run: as §1
U-251 = experiment: Growth inhibition of human U251 cells; how it was run: as §2
[6] = Growth inhibition of human LOXIMVI cells; details: LOX IMVI; how it was run: as §1
SNB-75 = experiment: Growth inhibition of human SNB75 cells; how it was run: as §2
SNB-19 = experiment: Growth inhibition of human SNB19 cells; how it was run: as §2
[7] = Growth inhibition of human SF539 cells; details: SF-539; how it was run: as §1
[8] = Growth inhibition of human SF295 cells; details: SF-295; how it was run: as §1
SW-620 = experiment: Growth inhibition of human SW620 cells; how it was run: as §2
SF-268 = experiment: Growth inhibition of human SF268 cells; how it was run: as §1
HT-29 = experiment: Growth inhibition of human HT-29 cells; how it was run: as §1
KM12 = experiment: Growth inhibition of human KM12 cells; how it was run: as §1
[9] = Growth inhibition of human HCT15 cells; details: HCT-15; how it was run: as §1
[10] = Growth inhibition of human HCC2998 cells; details: HCC 2998; how it was run: as §1
HCT-116 = experiment: Growth inhibition of human HCT116 cells; how it was run: as §1
COLO 205 = experiment: Growth inhibition of human COLO205 cells; how it was run: as §1
NCI-H460 = experiment: Growth inhibition of human NCI-H460 cells; how it was run: as §1
NCI-H522 = experiment: Growth inhibition of human NCI-H522 cells; how it was run: as §1
NCI-H322M = experiment: Growth inhibition of human NCI-H322M cells; how it was run: as §1
NCI-H226 = experiment: Growth inhibition of human NCI-H226 cells; how it was run: as §1
NCI-H23 = experiment: Growth inhibition of human NCI-H23 cells; how it was run: as §1
[11] = Growth inhibition of human HOP92 cells; details: HOP-92; how it was run: as §1
[12] = Growth inhibition of human EKVX cells; how it was run: as §1
HOP-62 = experiment: Growth inhibition of human HOP62 cells; how it was run: as §1
SR = experiment: Growth inhibition of human SR cells; how it was run: as §2
A549 = experiment: Growth inhibition of human A549 cells; how it was run: as §1
RPMI-8226 = experiment: Growth inhibition of human RPMI8226 cells; how it was run: as §1
K562 = experiment: Growth inhibition of human K562 cells; how it was run: as §1
[13] = Growth inhibition of human MOLT4 cells; details: MOLT-4; how it was run: as §1
HL-60(TB) = experiment: Growth inhibition of human HL-60(TB) cells; how it was run: as §1
CCRF-CEM = experiment: Growth inhibition of human CCRF-CEM cells; how it was run: as §1
T47D = experiment: Growth inhibition of human T47D cells; how it was run: as §2
[14] = Growth inhibition of human Hs578T cells; details: Hs-578T; how it was run: as §1
[15] = Growth inhibition of human BT549 cells; details: BT-549; how it was run: as §1
MDA-MB-231 = experiment: Growth inhibition of human MDA-MB-231 cells; how it was run: as §1
DU-145 = experiment: Growth inhibition of human DU145 cells; how it was run: as §1
MCF7 = experiment: Growth inhibition of human MCF7 cells; how it was run: as §1
[16] = Growth inhibition of human UO31 cells; details: UO-31; how it was run: as §2
PC-3 = experiment: Growth inhibition of human PC3 cells; how it was run: as §1
TK-10 = experiment: Growth inhibition of human TK10 cells; how it was run: as §2
[17] = Growth inhibition of human RXF393 cells; details: RXF 393; how it was run: as §1
SN12C = experiment: Growth inhibition of human SN12C cells; how it was run: as §2
ACHN = experiment: Growth inhibition of human ACHN cells; how it was run: as §1
CAKI-1 = experiment: Growth inhibition of human Caki1 cells; how it was run: as §1
A498 = experiment: Growth inhibition of human A498 cells; how it was run: as §1
SK-OV-3 = experiment: Growth inhibition of human SKOV3 cells; how it was run: as §2
786-0 = experiment: Growth inhibition of human 786-0 cells; how it was run: as §1
[18] = Growth inhibition of human NCI-ADR-RES cells; how it was run: as §1
[19] = Growth inhibition of human OVCAR5 cells; details: OVCAR-5; how it was run: as §1

COc1ccc(/C(C#N)=C/c2cc3ccccc3s2)cc1OC
GI50 [1]: 25.1 nM | GI50 [2]: > 100 nM | GI50 (IGROV-1): 61.8 nM | GI50 [3]: 22 nM | GI50 [4]: > 100 nM | GI50 [5]: 45.9 nM | GI50 (SK-MEL-5): 21 nM | GI50 (SK-MEL-2): > 100 nM | GI50 (SK-MEL-28): > 100 nM | GI50 (M14): 61.1 nM | GI50 (MDA-MB-435): 10 nM | GI50 (Malme-3M): > 100 nM | GI50 (U-251): 64 nM | GI50 [6]: 60.7 nM | GI50 (SNB-75): 13.7 nM | GI50 (SNB-19): 44.4 nM | GI50 [7]: 10.6 nM | GI50 [8]: 10 nM | GI50 (SW-620): 24.2 nM | GI50 (SF-268): 45.2 nM | GI50 (HT-29): 31.8 nM | GI50 (KM12): 10 nM | GI50 [9]: 48.2 nM | GI50 [10]: 66.5 nM | GI50 (HCT-116): 41.1 nM | GI50 (COLO 205): 36.1 nM | GI50 (NCI-H460): 35.4 nM | GI50 (NCI-H522): 10 nM | GI50 (NCI-H322M): 31.5 nM | GI50 (NCI-H226): > 100 nM | GI50 (NCI-H23): 57.9 nM | GI50 [11]: > 100 nM | GI50 [12]: 90.8 nM | GI50 (HOP-62): 47 nM | GI50 (SR): 10 nM | GI50 (A549): 70 nM | GI50 (RPMI-8226): 29.8 nM | GI50 (K562): 35.4 nM | GI50 [13]: 53.5 nM | GI50 (HL-60(TB)): 22.2 nM | GI50 (CCRF-CEM): 28.6 nM | GI50 (T47D): > 100 nM | GI50 [14]: 30 nM | GI50 [15]: 28.3 nM | GI50 (MDA-MB-231): 26.9 nM | GI50 (DU-145): 36.6 nM | GI50 (MCF7): 47.8 nM | GI50 [16]: 18.7 nM | GI50 (PC-3): 29.7 nM | GI50 (TK-10): 45.2 nM | GI50 [17]: 90.9 nM | GI50 (SN12C): 13.6 nM | GI50 (ACHN): 85.4 nM | GI50 (CAKI-1): 82.7 nM | GI50 (A498): 26.6 nM | GI50 (SK-OV-3): 63.4 nM | GI50 (786-0): 33.7 nM | GI50 [18]: 10.5 nM | GI50 [19]: 50 nM
